Results collected from several papers.
Protocols differ between the studies behind these lines.
OPRK1: Kappa-type opioid receptor (OPRK1, Cavia porcellus, UniProt P41144)
ADRA1A: Alpha-1A adrenergic receptor (ADRA1A, Homo sapiens, UniProt P35348)
GLP2R: Glucagon-like peptide 2 receptor (GLP2R, Homo sapiens, UniProt O95838)

| Compound | target | effect on | mode | technique | notes | measurement | result |
| --- | --- | --- | --- | --- | --- | --- | --- |
| Cc1cc(C)c(C[C@H](NC(=O)[C@@H](CCCNC(=N)N)NC(=O)[C@@H](N)Cc2c(C)cc(O)cc2C)C(=O)N[C@@H](CCCCN)C(N)=O)c(C)c1 | OPRK1 | ligand displacement | – | radioligand | cell membranes | Ki | 48 nM |
| Cc1cc(O)cc(C)c1C[C@H](C)C(=O)N[C@@H]1C/C=C/CC[C@@H](C(N)=O)NC(=O)[C@H](Cc2ccccc2)NC(=O)[C@H](Cc2ccccc2)NC1=O | OPRK1 | ligand displacement | – | radioligand | cell membranes | Ki | 635 nM |
| CC(C)C[C@H](NC(=O)[C@H](CCCCN)NC(=O)[C@@H]1CCCN1C(=O)[C@@H](N)CCCNC(=N)N)C(=O)N[C@@H](CCCCN)C(=O)O | ADRA1A | cell-free assay | – | radioligand | – | Ki | > 10000 nM |
| CC[C@H](C)[C@H](NC(=O)[C@H](CO)NC(=O)[C@H](CC(=O)O)NC(=O)[C@H](CC(C)C)NC(=O)[C@@H](NC(=O)[C@H](CCCCN)NC(=O)[C@H](CC(N)=O)NC(=O)[C@@H](NC(=O)[C@H](CC(=O)O)NC(=O)[C@H](CO)NC(=O)[C@@H](NC(=O)[C@H](Cc1ccccc1)NC(=O)[C@H](CO)NC(=O)CNC(=O)[C@H](CC(=O)O)NC(=O)[C@@H](NC(=O)[C@@H](N)Cc1c[nH]cn1)C(C)C)[C@@H](C)O)C(C)C)C(C)C)C(=O)N[C@@H](C)C(=O)N[C@@H](C)C(=O)N[C@@H](CCCCN)C(=O)N[C@@H](CCC(=O)O)C(=O)N[C@@H](Cc1ccc(O)cc1)C(=O)N[C@@H](CC(C)C)C(=O)N[C@@H](CCC(N)=O)C(=O)N[C@@H](Cc1c[nH]c2ccccc12)C(=O)N[C@H](C(=O)N[C@@H](CCSC)C(=O)N[C@@H](CC(N)=O)C(=O)N[C@@H](CO)C(=O)N[C@@H](CCCCN)C(=O)N[C@@H](C)C(=O)N[C@@H](CO)C(=O)NCC(=O)O)C(C)C | GLP2R | reporter gene | agonist | luciferase | – | EC50 | > 1000 nM |
| Cc1cccc(C)c1C[C@H](NC(=O)[C@@H](CCCNC(=N)N)NC(=O)[C@@H](N)Cc1c(C)cc(O)cc1C)C(=O)N[C@@H](CCCCN)C(N)=O | OPRK1 | ligand displacement | – | radioligand | cell membranes | Ki | 4.7 nM |
| CC[C@H](C)[C@H](NC(=O)[C@H](CC(C)C)NC(=O)[C@H](Cc1c[nH]c2ccccc12)NC(=O)[C@H](CCCCN)NC(=O)[C@H](CC(C)C)NC(=O)[C@H](Cc1ccccc1)NC(=O)[C@H](CCC(=O)O)NC(=O)[C@H](CCC(N)=O)NC(=O)[C@@H](NC(=O)[C@H](C)NC(=O)[C@H](CC(C)C)NC(=O)[C@H](CC(=O)O)NC(=O)[C@H](CC(=O)O)NC(=O)[C@H](CC(C)C)NC(=O)[C@H](CC(C)C)NC(=O)[C@H](CCCCN)NC(=O)[C@H](CC(N)=O)NC(=O)[C@H](Cc1ccc(O)cc1)NC(=O)[C@H](CC(=O)O)NC(=O)[C@H](CO)NC(=O)[C@@H](NC(=O)[C@H](Cc1ccccc1)NC(=O)[C@@H](NC(=O)CNC(=O)[C@H](CC(=O)O)NC(=O)[C@H](C)NC(=O)[C@@H](N)Cc1c[nH]cn1)[C@@H](C)O)[C@@H](C)O)[C@@H](C)O)C(=O)N[C@@H](CC(N)=O)C(=O)N[C@@H](CCC(N)=O)C(=O)N[C@@H](CCCCN)C(=O)N[C@H](C(=O)N[C@H](C(=O)N[C@@H](CCC(N)=O)C(=O)O)[C@@H](C)O)C(C)C | GLP2R | reporter gene | agonist | luciferase | – | EC50 | 1.41 nM |
| Cc1cc(O)cc(C)c1C[C@H](C)C(=O)N[C@@H]1CCCCC[C@@H](C(N)=O)NC(=O)[C@H](Cc2ccccc2)NC(=O)[C@H](Cc2ccccc2)NC1=O | OPRK1 | ligand displacement | – | radioligand | cell membranes | Ki | 302 nM |
| N=C(N)NCCC[C@@H]1NC(=O)[C@H](Cc2ccc(O)cc2)NC(=O)[C@@H](CCCCN)NC(=O)[C@@H](Cc2ccccc2)NC1=O | OPRK1 | ligand displacement | – | radioligand | cell membranes | Ki | 4850 nM |
| C[C@H]1CC[C@@]2(OC1)O[C@H]1C[C@H]3[C@@H]4CC[C@@H]5C[C@@H](O[C@@H]6O[C@H](CO)[C@H](O)[C@H](O)[C@H]6O[C@@H]6O[C@H](CO)[C@@H](O)[C@H](O)[C@H]6O)CC[C@]5(C)[C@H]4CC[C@]3(C)[C@H]1[C@@H]2C | Angiotensin-converting enzyme 2 (ACE2, Homo sapiens, UniProt Q9BYF1) | binding | – | – | – | Kd | 61700 nM |
| CCCC[C@@H](NC(=O)[C@@H](N)Cc1c(C)cc(O)cc1C)C(=O)NCC(=O)N[C@@H](Cc1ccc(F)cc1)C(=O)N(C)CCC[C@@]1(c2ccc(F)cc2)OCc2cc(C#N)ccc21 | ADRA1A | ligand displacement | – | radioligand | – | Ki | > 10000 nM |
| CCc1cccc(C)c1C[C@H](NC(=O)[C@@H](CCCNC(=N)N)NC(=O)[C@@H](N)Cc1c(C)cc(O)cc1C)C(=O)N[C@@H](CCCCN)C(N)=O | OPRK1 | ligand displacement | – | radioligand | cell membranes | Ki | 0.961 nM |
| C[C@@H](NC(=O)[C@@H](N)Cc1ccc(O)cc1)C(=O)NCC(=O)N[C@@H](Cc1ccccc1)C(=O)N(C)CCC[C@@]1(c2ccc(F)cc2)OCc2cc(C#N)ccc21 | ADRA1A | ligand displacement | – | radioligand | – | Ki | 6800 nM |
| OC(c1ccc(F)cc1)C(F)(F)CCN1CCC(O)(c2ccc(Cl)cc2)CC1 (racemic) | Histamine H2 receptor (HRH2, Homo sapiens, UniProt P25021) | cell-free assay | – | radioligand | – | Ki | 4830 nM |
